The format of data set [1] is in vivo. The conditions noted are these: C57BL/6J mice.
The format of data set [2] is in vivo, mice (C57BL/6J, C3H/HeJ, mps/mps). An outline of the steps: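 Test compound dosed IP at 100 mg/kg in DMSO to 15-week female BL/6J, female HeJ and male mps/mps mice (n=3–5/group). Blood and marrow were taken under isoflurane at 20 min. Marrow pellets were resuspended in 50 mM sodium acetate pH 5 and held 2 h on ice, then supernatants were kept. Serum was acidified to pH 5, and aglycone and glucuronide were measured by HLB solid-phase extraction and LC/MS. Mean ± SEM.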

Data set [3] deals with RAW 264.7 cells. The experiment in a line: RAW 264.7 cell viability. Type of data set: cell-based, murine. The conditions noted are these: at approximately 3 μM; data not shown.
The format of data set [4] is in vivo, mice (C57BL/6J, C3H/HeJ). An outline of the steps:
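Oral gavage of 500 mg/kg in DMSO to C57BL/6J and C3H/HeJ mice (n=3–4/group), with sampling at 30 min under isoflurane. Marrow pellets were suspended in 50 mM sodium acetate pH 5 for 2 h on ice and centrifuged. Serum was acidified to pH 5 with HCl before HLB extraction and LC/MS. Marrow concentrations were corrected to pellet volume, assuming density 1.06 g/ml. Mean ± SEM.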

For data set [5], the target named is T1, recombinant human GUSB (Homo sapiens, UniProt P08236).
T1 sequence (P08236 23-651): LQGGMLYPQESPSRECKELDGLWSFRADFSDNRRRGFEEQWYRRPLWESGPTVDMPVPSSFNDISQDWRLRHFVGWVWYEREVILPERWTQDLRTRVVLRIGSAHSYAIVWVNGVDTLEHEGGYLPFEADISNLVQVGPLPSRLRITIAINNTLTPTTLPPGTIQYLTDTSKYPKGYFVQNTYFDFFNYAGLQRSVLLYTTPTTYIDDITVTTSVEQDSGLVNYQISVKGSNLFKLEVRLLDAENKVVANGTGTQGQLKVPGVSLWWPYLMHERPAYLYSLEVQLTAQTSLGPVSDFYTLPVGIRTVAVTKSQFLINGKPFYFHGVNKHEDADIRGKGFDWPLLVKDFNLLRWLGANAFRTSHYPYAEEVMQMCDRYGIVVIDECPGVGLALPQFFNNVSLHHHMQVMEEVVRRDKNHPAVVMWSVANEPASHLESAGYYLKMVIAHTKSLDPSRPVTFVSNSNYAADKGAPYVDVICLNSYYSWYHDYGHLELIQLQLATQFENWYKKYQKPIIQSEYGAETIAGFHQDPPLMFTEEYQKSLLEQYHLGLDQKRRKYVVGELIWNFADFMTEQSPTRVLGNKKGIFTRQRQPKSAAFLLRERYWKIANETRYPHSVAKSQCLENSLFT
The experiment in a line: GUSB-specificity of substrate deconjugation. Type of data set: biochemical. As to conditions: 37°C, 50 mM sodium acetate buffer pH 5. The gist of the method: (§1)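 Recombinant human GUSB, HPSE or KL, normalized to molarity, was incubated 30–60 min at 37°C in 50 mM sodium acetate pH 5 with 4-methylumbelliferyl-glucuronide or phenolphthalein-glucuronide at above-Km concentrations. Reactions were quenched. Product was quantified against 4-MU or phenolphthalein standard curves by fluorescence (Ex 360/Em 470 nm) or absorbance at 540 nm. Rates are given as nmol product per enzyme amount per min.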

Data set [6] has as its target T2, recombinant human HPSE (Homo sapiens, UniProt Q9Y251).
T2 sequence (Q9Y251 158-543 limits assumed): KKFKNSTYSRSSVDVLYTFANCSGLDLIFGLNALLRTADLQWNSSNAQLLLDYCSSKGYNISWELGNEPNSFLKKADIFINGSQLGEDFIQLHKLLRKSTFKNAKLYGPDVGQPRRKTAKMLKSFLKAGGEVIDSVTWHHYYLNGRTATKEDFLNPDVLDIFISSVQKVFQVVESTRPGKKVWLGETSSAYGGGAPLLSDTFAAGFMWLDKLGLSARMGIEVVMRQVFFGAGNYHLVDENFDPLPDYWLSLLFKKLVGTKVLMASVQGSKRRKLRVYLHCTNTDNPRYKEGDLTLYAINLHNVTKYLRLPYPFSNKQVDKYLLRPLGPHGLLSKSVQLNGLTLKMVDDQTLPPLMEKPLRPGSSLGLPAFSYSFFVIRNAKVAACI
T2 sequence (Q9Y251 36-109 limits assumed): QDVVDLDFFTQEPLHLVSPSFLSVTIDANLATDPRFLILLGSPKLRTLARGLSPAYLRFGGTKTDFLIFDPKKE
Description: GUSB-specificity of substrate deconjugation. The format is biochemical. As to conditions: 37°C, 50 mM sodium acetate buffer pH 5. An outline of the steps:
as §1

The target of data set [7] is T3, recombinant human KL (Homo sapiens, UniProt Q9UEF7).
T3 sequence (Q9UEF7 34-1012): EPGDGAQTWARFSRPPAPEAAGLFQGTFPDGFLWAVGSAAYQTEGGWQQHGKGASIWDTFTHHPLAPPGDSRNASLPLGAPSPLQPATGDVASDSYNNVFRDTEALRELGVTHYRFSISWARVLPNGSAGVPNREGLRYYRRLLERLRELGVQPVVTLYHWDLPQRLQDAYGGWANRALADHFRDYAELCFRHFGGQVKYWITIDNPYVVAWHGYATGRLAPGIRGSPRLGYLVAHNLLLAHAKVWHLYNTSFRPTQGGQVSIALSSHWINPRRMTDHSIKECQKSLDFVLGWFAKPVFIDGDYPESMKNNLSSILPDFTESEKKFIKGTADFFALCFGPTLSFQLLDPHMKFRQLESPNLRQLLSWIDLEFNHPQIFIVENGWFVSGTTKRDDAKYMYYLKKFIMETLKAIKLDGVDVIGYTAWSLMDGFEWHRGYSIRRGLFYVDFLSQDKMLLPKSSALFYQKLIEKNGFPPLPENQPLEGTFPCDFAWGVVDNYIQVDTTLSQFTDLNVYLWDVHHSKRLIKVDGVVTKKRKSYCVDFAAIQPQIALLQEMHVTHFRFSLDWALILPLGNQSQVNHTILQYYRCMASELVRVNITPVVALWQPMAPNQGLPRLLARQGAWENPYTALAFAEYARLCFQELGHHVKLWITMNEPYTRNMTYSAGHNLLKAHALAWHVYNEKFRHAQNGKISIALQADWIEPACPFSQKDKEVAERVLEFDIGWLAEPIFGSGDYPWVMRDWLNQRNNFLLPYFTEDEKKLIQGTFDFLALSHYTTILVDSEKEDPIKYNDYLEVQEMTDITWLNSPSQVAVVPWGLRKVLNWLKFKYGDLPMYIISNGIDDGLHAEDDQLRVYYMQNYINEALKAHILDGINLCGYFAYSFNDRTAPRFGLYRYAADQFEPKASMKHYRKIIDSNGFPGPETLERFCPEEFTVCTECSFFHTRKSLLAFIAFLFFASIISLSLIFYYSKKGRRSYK
The experiment in a line: GUSB-specificity of substrate deconjugation. As to conditions: 37°C, 50 mM sodium acetate buffer pH 5. The format is biochemical. The gist of the method: as §1

In data set [8] the target is T4, GUSB (Mus musculus, UniProt P12265).
T4 sequence (P12265 23-648): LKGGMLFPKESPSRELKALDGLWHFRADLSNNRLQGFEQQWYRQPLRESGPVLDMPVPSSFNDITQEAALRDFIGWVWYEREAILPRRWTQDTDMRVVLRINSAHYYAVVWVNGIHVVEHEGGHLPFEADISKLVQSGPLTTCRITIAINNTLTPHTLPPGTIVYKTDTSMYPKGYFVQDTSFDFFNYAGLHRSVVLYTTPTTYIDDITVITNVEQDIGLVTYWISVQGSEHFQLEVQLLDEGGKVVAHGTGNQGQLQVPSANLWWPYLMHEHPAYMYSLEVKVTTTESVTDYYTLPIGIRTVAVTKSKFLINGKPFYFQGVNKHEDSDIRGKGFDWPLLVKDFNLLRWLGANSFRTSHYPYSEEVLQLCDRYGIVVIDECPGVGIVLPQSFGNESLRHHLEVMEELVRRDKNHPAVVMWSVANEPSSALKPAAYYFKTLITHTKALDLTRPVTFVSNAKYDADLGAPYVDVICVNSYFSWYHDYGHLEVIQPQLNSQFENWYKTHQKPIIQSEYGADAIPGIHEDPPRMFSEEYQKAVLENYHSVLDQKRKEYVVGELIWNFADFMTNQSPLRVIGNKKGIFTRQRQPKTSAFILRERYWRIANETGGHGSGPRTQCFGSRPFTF
Type of data set: in vivo, C57BL/6J mice. The conditions noted are these: SL 1 g/kg IP 1 h before oral curcumin 500 mg/kg. The gist of the method:
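Mice were pretreated with saccharolactone (1 g/kg in saline, IP) 1 h before oral gavage of 500 mg/kg curcumin in DMSO. Serum (clotted 10 min RT, 8,000 g 10 min) and marrow were taken at 30 min. Marrow was resuspended in 50 mM sodium acetate pH 5 and held 2 h on ice. Aglycone curcumin and curcumin-glucuronide were measured by LC/MS after HLB extraction.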

Data set [9] concerns the target T4, GUSB. Description: Ex vivo saccharolactone added to marrow suspensions from curcumin-treated mice. The conditions noted are these: 10 mM SL in sodium acetate buffer. Type of data set: biochemical, C57BL/6J mice. An outline of the steps:
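Female 4-week C57BL/6J mice were gavaged with 500 mg/kg oral curcumin in DMSO. Leg marrow was spun out (10,000 g, 15 s) at 30 min and resuspended in 50 mM sodium acetate pH 5 with or without 10 mM saccharolactone. It was held 2 h on ice, then supernatants were taken. Aglycone and glucuronide were quantified by LC/MS (HLB extraction, C18, SRM) as % of total curcumin. n=3–4/group.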

Data set [10] deals with T4, GUSB. The format is biochemical, C57BL/6NJ mice. The conditions noted are these: SL 10 mM, 10 μM curcumin-glucuronide, 2 h, 37°C.

Read-outs that look alike come from different tables or passages of the source. Marks after values point to notes of the source that are not given here. Where only a bound is given, the exact number is not on record here.

In the case of `COc1cc(/C=C/C(=O)CC(=O)/C=C/c2ccc(O)c(OC)c2)ccc1O` [aglycone curcumin, curcumin], the “Aglycone curcumin as share of total curcumin in serum” value in data set [1] (30 min post oral dose, n=11) is given as 0.24% ± 0.07%. Also, the “Aglycone curcumin as share of total curcumin in lyophilized whole bone marrow” value in data set [1] (post oral dose, n=8) is reported as 0.77% ± 0.21%. For the same compound, the “Aglycone curcumin as share of circulating total curcumin” value in [2] (BL/6J serum, IP curcumin) is under 4%. The “Aglycone curcumin as share of total in ex vivo bone marrow suspensions” value in data set [2] (BL/6J, IP curcumin) was 51 % of total. Moreover, the “Bone marrow aglycone curcumin (% of total curcumin) lower vs BL/6J” value in data set [2] (HeJ mice, IP curcumin) is recorded as 73%. Also, in data set [2] (mps/mps mice, IP curcumin), the “Bone marrow aglycone curcumin (% of total curcumin) decrease vs BL/6J” value is listed as 88% and the “Increase of circulating curcumin concentrations vs BL/6J” value amounted to 3.2 fold. Moreover, the Concentration in serum in [2] (mps/mps, 20 min after IP 100 mg/kg curcumin, mean (SEM)) is listed as 22.8 (6.9)^a,b μM. In addition, in data set [3], the “Effect on RAW 264.7 cell viability” value was “did not alter”. Moreover, the “Aglycone curcumin as share of total curcumin in perfusing serum” value in data set [4] (30 min post oral dose, C57BL/6J) is recorded as 0.1–0.2 % of total curcumin. Moreover, in [4] (C3H/HeJ, 30 min after oral 500 mg/kg curcumin, mean (SEM)), the Concentration in serum entry is “nd (≤0.01) μM”. In addition, the “Absolute and relative amounts of marrow aglycone curcumin lower in HeJ vs BL/6J” value in data set [4] (oral 500 mg/kg curcumin, 30 min) is recorded as 59–65%.

For `Cc1cc(=O)oc2cc(O[C@@H]3O[C@H](C(=O)O)[C@@H](O)[C@H](O)[C@H]3O)ccc12` [glucuronidated 4-MU, 4-methylumbelliferyl-glucuronide], the “Rate of cleavage by GUSB” value in data set [5] was 2.64 nmol 4-MU/pmol enzyme/min. Further, the “Rate of cleavage by HPSE” value in data set [6] (without effect) is recorded as under 0.007 nmol 4-MU/nmol enzyme/min. Besides, the “Rate of cleavage by KL” value in [7] (without effect) is on record as under 0.007 nmol 4-MU/nmol enzyme/min.

Regarding `O=C1OC(c2ccc(O)cc2)(c2ccc(O[C@@H]3O[C@H](C(=O)O)[C@@H](O)[C@H](O)[C@H]3O)cc2)c2ccccc21` (stereo partly shown) [glucuronidated PheP, Phenolphthalein-glucuronide], in data set [5], the “Rate of cleavage by GUSB” value is given as 23.5 nmol PheP/nmol enzyme/min. Further, the “Rate of cleavage by HPSE” value in data set [6] is reported as 0.14 nmol PheP/nmol enzyme/min. Further, the “Rate of cleavage by KL” value in data set [7] amounted to 1.0 nmol PheP/nmol enzyme/min.

For the compound `O.O=C(O)[C@@H](O)[C@H]1OC(=O)[C@H](O)[C@H]1O` [saccharolactone, D-Saccharic acid 1,4-lactone monohydrate], in data set [8], the “Aglycone curcumin levels in marrow suspensions after in vivo inhibitor treatment” value was “no longer detectable”. The “Effect on serum levels of aglycone curcumin” value in data set [8] (data not shown) is reported as “unchanged”. Besides, the “Aglycone curcumin in marrow suspensions with inhibitor added ex vivo” value in [9] was “not detected”. Besides, the “Effect on deconjugation of GC in marrow-conditioned media” value in [10] is on record as “inhibitable”.

The values are drawn from publication PMC6528680 (Journal of natural products, 2019).
